One block for each compound: values may come before it.
Assays:
[1] = Plasma concentration in mouse at 50 mg/kg, po after 2 hrs; type: ADME, organism-based; design: dose 50 mg/kg, route oral
In short: (§1)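 Nude mice given a single 50 mg/kg oral dose. Blood levels measured at 2 and 4 h (one compound at 1 h), three mice per measurement, with coefficient of variation reported.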

[2] = Plasma concentration in mouse at 50 mg/kg, po after 4 hrs; type: ADME, organism-based; design: dose 50 mg/kg, route oral; in short: as §1
[3] = Metabolic stability in CD1 rat liver microsomes; type: ADME, Microsome
In short: (§2)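 Stability measured as half-life on exposure to male CD-1 mouse and rat liver microsomes.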

[4] = Metabolic stability in mouse liver microsomes; type: ADME, Microsome; in short: as §2
[5] = Apparent permeability across PAMPA membrane; type: ADME; conditions: read-out: permeability
In short: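 Permeability measured in a PAMPA assay, reported in cm/s.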

[6] = Clearance in nude mouse at 2 mg/kg, iv; type: ADME, organism-based; design: dose 2 mg/kg, route intravenous; conditions: in vivo
In short: (§3)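 Female nude mice given a single dose, 2 mg/kg iv in 0.5% methylcellulose/1% Tween 80 brought to pH 3 with aqueous HCl, or 50 mg/kg by oral gavage. Three mice per group were bled by cardiac stick under isoflurane at 0.25, 0.5, 1, 4, 8 and 24 h and plasma collected. Cl, Vss, T1/2, Cmax, AUC extrapolated to infinity and %F were derived.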

[7] = Volume of distribution at steady state in nude mouse at 2 mg/kg, iv; type: ADME, organism-based; design: dose 2 mg/kg, route intravenous; conditions: in vivo, read-out: Vdss; in short: as §3
[8] = Half life in nude mouse at 2 mg/kg, iv; type: ADME, organism-based; design: dose 2 mg/kg, route intravenous; conditions: in vivo; in short: as §3
[9] = Clearance in female rat at 1 mg/kg, iv; type: ADME, organism-based; design: dose 1 mg/kg, route intravenous; conditions: in vivo
[10] = Volume of distribution at steady state in female rat at 1 mg/kg, iv; type: ADME, organism-based; design: dose 1 mg/kg, route intravenous; conditions: in vivo, read-out: Vdss
[11] = Half life in female rat at 1 mg/kg, iv; type: ADME, organism-based; design: dose 1 mg/kg, route intravenous; conditions: in vivo
[12] = Clearance in male rat at 1 mg/kg, iv; type: ADME, organism-based; design: dose 1 mg/kg, route intravenous; conditions: in vivo
[13] = Volume of distribution at steady state in male rat at 1 mg/kg, iv; type: ADME, organism-based; design: dose 1 mg/kg, route intravenous; conditions: in vivo, read-out: Vdss
[14] = Half life in male rat at 1 mg/kg, iv; type: ADME, organism-based; design: dose 1 mg/kg, route intravenous; conditions: in vivo
[15] = Cmax in nude mouse at 50 mg/kg, po; type: ADME, organism-based; design: dose 50 mg/kg, route oral; conditions: in vivo; in short: as §3
[16] = AUC (infinity) in nude mouse at 50 mg/kg, po; type: ADME, organism-based; design: time infinity, dose 50 mg/kg, route oral; conditions: plasma; in short: as §3
[17] = Oral bioavailability in nude mouse at 50 mg/kg; type: ADME, organism-based; conditions: in vivo; in short: as §3
[18] = Cmax in female rat at 10 mg/kg, po; type: ADME, organism-based; design: dose 10 mg/kg, route oral; conditions: in vivo
[19] = AUC (infinity) in female rat at 10 mg/kg, po; type: ADME, organism-based; design: time infinity, dose 10 mg/kg, route oral; conditions: plasma
[20] = Oral bioavailability in female rat at 10 mg/kg; type: ADME, organism-based; conditions: in vivo
[21] = Cmax in male rat at 10 mg/kg, po; type: ADME, organism-based; design: dose 10 mg/kg, route oral; conditions: in vivo
[22] = AUC (infinity) in male rat at 10 mg/kg, po; type: ADME, organism-based; design: time infinity, dose 10 mg/kg, route oral; conditions: plasma
[23] = Oral bioavailability in male rat at 10 mg/kg; type: ADME, organism-based; conditions: in vivo
[24] = Plasma concentration in mouse at 50 mg/kg, po after 1 hr; type: ADME, organism-based; design: dose 50 mg/kg, route oral; in short: as §1

SMILES: Cn1ccnc1Sc1ccc(Nc2c(C#N)cnc3cc(/C=C/CCN4CCOCC4)ccc23)cc1Cl
- concentration at 2 h [1]: 95 ng/mL
- concentration at 4 h [2]: 22 ng/mL

SMILES: Cn1ccnc1Sc1ccc(Nc2c(C#N)cnc3cc(/C=C/CN4CCCC4)ccc23)cc1Cl
- concentration at 1 h [24]: 72 ng/mL
- concentration at 4 h [2]: 11 ng/mL

SMILES: COc1cc2c(Nc3ccc(Sc4nccn4C)c(Cl)c3)c(C#N)cnc2cc1/C=C/CCN1CCN(C)CC1
- concentration at 2 h [1]: 267 ng/mL
- concentration at 4 h [2]: 76 ng/mL

The remaining lines, values ahead:

- half-life [3]: 21 min
- half-life [4]: 16.5 min
- Papp [5]: 0.45 ×10⁻⁶ cm/s
- clearance [6]: 66 mL/min/kg
- Vd [7]: 2.7 L/kg
- half-life [8]: 54 min
- clearance [9]: 35.7 mL/min/kg
- Vd [10]: 5.7 L/kg
- half-life [11]: 150 min
- clearance [12]: 70.3 mL/min/kg
- Vd [13]: 7.6 L/kg
- half-life [14]: 108 min
- Cmax [15]: 510 ng/mL
- AUC(0-inf) [16]: 2170 ng·h/mL
- bioavailability [17]: 17%
- Cmax [18]: 298 ng/mL
- AUC(0-inf) [19]: 988 ng·h/mL
- bioavailability [20]: 23%
- Cmax [21]: 61 ng/mL
- AUC(0-inf) [22]: 204 ng·h/mL
- bioavailability [23]: 13%
- concentration at 2 h [1]: 494 ng/mL
- concentration at 4 h [2]: 132 ng/mL
SMILES: CCN1CCN(CC/C=C/c2ccc3c(Nc4ccc(Sc5nccn5C)c(Cl)c4)c(C#N)cnc3c2)CC1

- concentration at 2 h [1]: 368 ng/mL
- concentration at 4 h [2]: 85 ng/mL
SMILES: CN1CCN(CC/C=C/c2ccc3c(Nc4ccc(Sc5nccn5C)c(Cl)c4)c(C#N)cnc3c2)CC1

- concentration at 2 h [1]: 319 ng/mL
- concentration at 4 h [2]: 82 ng/mL
SMILES: Cn1ccnc1Sc1ccc(Nc2c(C#N)cnc3cc(/C=C/CCN4CCCC4)ccc23)cc1Cl
